18 molecules from ChEMBL document CHEMBL1145228, “Anti-coxsackievirus B3 activity of 2-amino-3-nitropyrazolo[1,5-a]pyrimidines and their analogs” (Bioorg Med Chem Lett, 2005) can be followed below.

Values after ≈ are worked out from the molar mass of the structure shown. Where only a bound is given, the exact number is not on record here.

In one data set the test system is L929. Briefly: Growth inhibitory concentration against mouse fibroblast cells. It counts as functional. An outline of the steps:
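L-929 fibroblasts (1 × 10^4) added to 10 twofold dilutions and incubated 72h at 37°C, 5% CO2; growth measured by optical density after methylene blue staining; GI50 reported.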

A short description of data set [1]: Cytotoxic concentration against human cervix carcinoma cells. An outline of the steps:
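Confluent HeLa monolayers exposed 72h (37°C, 5% CO2) to twofold serial dilutions in duplicate; cells fixed and stained with crystal violet–formalin, read spectrophotometrically; CC50 = 50% cytotoxic concentration.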

In a further data set the test system is K562. In words: Growth inhibitory concentration against human chronic myeloid leukemic cells. Format: functional. An outline of the steps:
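K-562 suspension cells (1 × 10^4) exposed to 10 twofold dilutions for 72h at 37°C, 5% CO2; proliferation counted with an electronic cell analyzer (CASY); GI50 reported.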

For another data set, the system named is HeLa. Briefly: Inhibitory concentration against Coxsackievirus B3 in HeLa cells. Format: functional, cell-based. To be noted: Homo sapiens.
A short description of data set [2]: Therapeutic index (ratio of CC50 and IC50) was determined; NA denotes ''Not active''. It counts as cell-based. To be noted: human, hela. An outline of the steps: (§1)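 TI computed by dividing mean HeLa CC50 (72h crystal violet cytotoxicity) by mean IC50 from the CVB3 CPE inhibition assay in HeLa cells.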
The nature of data set [3]: Therapeutic index (ratio of CC50 and IC50) was determined. It counts as cell-based. As to conditions: human, HeLa cells; read-out: TI; call rule not given here. An outline of the steps: as §1
A short description of data set [4]: Partition coefficient (logP). Format: physicochemical. As to conditions: octanol/water.

The term GI50 denotes the concentration at which growth is held to half of that of the control. A lower GI50 goes with greater sensitivity of the cells. One may read the CC50 as the concentration that lowers cell viability or growth by half. In general, IC50 refers to the concentration needed to halve the response being measured. Take `CCSC(N)NCc1cc(O)n2nc(N)c([N+](=O)[O-])c2n1` (centres undefined): the GI50 in the data set on L929 and in the data set with K562 was over 50 µg/mL throughout. The cytotoxic concentration (CC50) in data set [1] is over 50 µg/mL. The same molecule gave an IC50 in the data set on HeLa of over 50 µg/mL. Moreover, in data set [2], the TI entry was “Not Active”.
Turning to `Nc1nn2c(O)cc(CCl)nc2c1[N+](=O)[O-]`, the concentration for 50% growth inhibition (GI50) in the data set with L929 and in the data set on K562 was over 50 µg/mL throughout. For the same molecule, the CC50 in data set [1] is over 50 µg/mL. Further, in the data set with HeLa, the half-inhibitory concentration (IC50) was over 50 µg/mL. For the same molecule, the TI result in data set [2] is reported as “Not Active”.
Take `Nc1nn2c(O)cc(CN3CCN(CCO)CC3)nc2c1[N+](=O)[O-]`: the GI50 in the data set on L929 and in the data set with K562 was over 50 µg/mL each time. The molecule further came in with a CC50 in data set [1] of over 50 µg/mL. In the data set with HeLa, this molecule gave an IC50 of over 50 µg/mL. In addition, in data set [2], the TI entry was “Not Active”.
As to `Nc1nn2c(O)cc(CNCCO)nc2c1[N+](=O)[O-]`, the GI50 with L929 and with K562 was over 50 µg/mL throughout. The molecule further gave a 50% cytotoxic concentration (CC50) in data set [1] of over 50 µg/mL. The molecule also had an IC50 in the data set on HeLa of over 50 µg/mL. The TI entry in data set [2] is “Not Active”.
In the case of `NC(=S)NNCc1cc(O)n2nc(N)c([N+](=O)[O-])c2n1`, the GI50 in the data set on L929 and in the data set on K562 was over 50 µg/mL in each case. The cytotoxic concentration (CC50) in data set [1] was over 50 µg/mL. In addition, the IC50 in the data set with HeLa was over 50 µg/mL. Also, the TI entry in data set [2] was “Not Active”.
On to `NC(=NCc1cc(O)n2nc(N)c([N+](=O)[O-])c2n1)SCc1ccccc1`, for which the concentration for 50% growth inhibition (GI50) with L929 and with K562 was over 50 µg/mL in each case. The CC50 in data set [1] is over 50 µg/mL. The IC50 in the data set on HeLa is over 50 µg/mL. Moreover, in data set [2], the TI entry is given as “Not Active”.
The term logP denotes a log measure of how a compound divides between an organic and an aqueous phase. A lower logP goes with a more hydrophilic compound. On to `COc1ccc(NNCc2cc(O)n3nc(N)c([N+](=O)[O-])c3n2)cc1`, for which the concentration for 50% growth inhibition (GI50) is over 50 µg/mL in the data set on L929 and 5.1 µg/mL (≈ 14.8 µM) in the data set on K562. The selectivity ratio in data set [3] was 3.8. In data set [1], this molecule gave a cytotoxic concentration (CC50) of 66.3 µg/mL (≈ 192 µM). The molecule also yielded a 50% inhibitory concentration (IC50) in the data set with HeLa of 17.5 µg/mL (≈ 50.8 µM). In addition, in data set [4], the logP was determined as 2.46.
As for `CCN(CC)C(=O)N1CCN(Cc2cc(O)n3nc(N)c([N+](=O)[O-])c3n2)CC1`, the concentration for 50% growth inhibition (GI50) in the data set on L929 and in the data set on K562 was over 50 µg/mL throughout. This molecule also displayed a CC50 in data set [1] of over 50 µg/mL. The IC50 in the data set with HeLa was over 50 µg/mL. The TI result in data set [2] is “Not Active”.
As for `Nc1nn2c(O)cc(-c3ccccc3F)nc2c1[N+](=O)[O-]`, the GI50 in the data set on L929 and in the data set on K562 was over 50 µg/mL in each case. Also, in data set [3], the selectivity ratio was found to be 3.2. In data set [1], this molecule had a cytotoxic concentration (CC50) of 66.5 µg/mL (≈ 230 µM). Further, the concentration for half-maximal inhibition (IC50) in the data set on HeLa is 20.3 µg/mL (≈ 70.4 µM). This molecule also yielded a logP in data set [4] of 2.34.
`Nc1nn2c(O)cc(CN3CCN(C(c4ccccc4)c4ccccc4)CC3)nc2c1[N+](=O)[O-]`: the GI50 came out at 19.9 µg/mL (≈ 43.3 µM) in the data set on L929 and 9 µg/mL (≈ 19.6 µM) with K562. In addition, it took 14.8 µg/mL (≈ 32.2 µM) to reach half-maximal cytotoxicity in data set [1] (CC50). The same molecule gave an IC50 in the data set with HeLa of over 50 µg/mL. In addition, the lipophilicity (logP) in data set [4] is 3.73. Further, the TI result in data set [2] was “Not Active”.
`Nc1nn2c(O)cc(CNNCCO)nc2c1[N+](=O)[O-]`: the GI50 with L929 and in the data set on K562 was over 50 µg/mL in each case. In data set [1], the CC50 is over 50 µg/mL. In the data set with HeLa, this molecule showed a concentration for half-maximal inhibition (IC50) of over 50 µg/mL. In data set [2], the TI entry is “Not Active”.
Regarding `Nc1nn2c(O)cc(-c3ccc(F)cc3)nc2c1[N+](=O)[O-]`, the GI50 in the data set on L929 and in the data set with K562 was over 50 µg/mL in each case. In addition, in data set [3], the selectivity ratio was over 2. Besides, the CC50 in data set [1] is over 100 µg/mL. In the data set with HeLa, this molecule yielded a concentration for half-maximal inhibition (IC50) of 50.3 µg/mL (≈ 174 µM). The molecule also returned a lipophilicity (logP) in data set [4] of 2.34.
On to `CCN(CC)C(=S)SCc1cc(O)n2nc(N)c([N+](=O)[O-])c2n1`, for which the GI50 in the data set on L929 was over 50 µg/mL; in the data set with K562, 33.1 µg/mL (≈ 92.9 µM). For the same molecule, in data set [1], the cytotoxic concentration (CC50) is over 50 µg/mL. In addition, in the data set on HeLa, the IC50 is over 50 µg/mL. Moreover, in data set [4], the logP came out at 3.06. Further, the TI entry in data set [2] is “Not Active”.
Take `Nc1nn2c(O)cc(-c3cc([N+](=O)[O-])c(Cl)cc3Cl)nc2c1[N+](=O)[O-]`: the GI50 in the data set with L929 and in the data set with K562 was over 50 µg/mL throughout. Further, in data set [3], the selectivity ratio is over 25.6. The CC50 in data set [1] is over 100 µg/mL. The same molecule displayed an IC50 in the data set with HeLa of 3.94 µg/mL (≈ 10.2 µM). The molecule further returned a logP in data set [4] of 2.77.
Regarding `Nc1nn2c(O)cc(-c3ccccc3)nc2c1[N+](=O)[O-]`, the GI50 with L929 and with K562 was over 50 µg/mL in each case. Also, the selectivity ratio in data set [3] is over 3.4. The CC50 in data set [1] is over 100 µg/mL. Also, in the data set on HeLa, the concentration for half-maximal inhibition (IC50) was determined as 29.6 µg/mL (≈ 109 µM). The molecule also showed a logP in data set [4] of 2.54.
`Nc1nn2c(O)cc(CNNc3ccc(F)cc3)nc2c1[N+](=O)[O-]`: the GI50 with L929 turned out to be 41.4 µg/mL (≈ 124 µM); with K562, 19.7 µg/mL (≈ 59.1 µM). Further, the selectivity ratio in data set [3] was over 17.2. Besides, the 50% cytotoxic concentration (CC50) in data set [1] is over 100 µg/mL. In the data set on HeLa, the half-maximal inhibitory concentration (IC50) came to 5.81 µg/mL (≈ 17.4 µM). Besides, in data set [4], the lipophilicity (logP) turned out to be 2.65.
`NNCc1cc(O)n2nc(N)c([N+](=O)[O-])c2n1`: the 50% growth inhibitory concentration (GI50) in the data set on L929 came out at 35.2 µg/mL (≈ 147 µM); in the data set on K562 it was 26.5 µg/mL (≈ 111 µM). This molecule showed a half-maximal cytotoxic concentration (CC50) in data set [1] of 42.6 µg/mL (≈ 178 µM). The molecule further yielded an IC50 with HeLa of 66.5 µg/mL (≈ 278 µM). The molecule also showed a logP in data set [4] of 0.42. In addition, in data set [2], the TI result was “Not Active”.
Regarding `Nc1nn2c(O)cc(CNNc3ccc(S(=O)(=O)O)cc3)nc2c1[N+](=O)[O-]`, the concentration for 50% growth inhibition (GI50) with L929 and in the data set on K562 was over 50 µg/mL in each case. Besides, the CC50 in data set [1] was over 50 µg/mL. The molecule further gave a concentration for half-maximal inhibition (IC50) in the data set on HeLa of over 50 µg/mL. Also, the TI result in data set [2] was “Not Active”.
